MrgX1 PAM – positive allosteric modulators of MrgX1, primary screen, HEK293 cells, Fluo-4 calcium flux; Mas-related G-protein coupled receptor member X1 (Homo sapiens), Q96LB2; FDSS; stronger effect = higher value; B-score at 10 µM; 0.63% of 310,000 active;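 active = plate-corrected calcium response at least 3 library SD above typical, normal starting fluorescence, not activating the receptor alone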;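 also: compound read alongside a low EC10 to EC30 dose of BAM8-22 agonist; peak minus trough fluorescence over baseline measured at the second addition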
Target sequence (Q96LB2 whole entry, looked up): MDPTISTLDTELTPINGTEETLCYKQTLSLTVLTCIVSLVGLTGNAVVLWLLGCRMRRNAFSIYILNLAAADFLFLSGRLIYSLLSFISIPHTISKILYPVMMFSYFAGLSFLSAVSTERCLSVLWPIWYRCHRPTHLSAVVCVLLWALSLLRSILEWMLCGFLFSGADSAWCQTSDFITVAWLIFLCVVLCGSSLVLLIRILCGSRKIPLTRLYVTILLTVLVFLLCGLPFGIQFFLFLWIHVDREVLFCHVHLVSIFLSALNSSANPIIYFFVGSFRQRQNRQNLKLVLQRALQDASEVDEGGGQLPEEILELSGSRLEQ
MrgX1 ag – agonists of human MrgX1 receptor, primary screen, HEK293 cells, Fluo-4 calcium flux. Fluo-4 calcium fluorescence, agonist mode; stronger effect = higher value. B-score at 10 µM. 0.44% of 310,000 active. Mas-related G-protein coupled receptor member X1 (Homo sapiens), Q96LB2;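 active = calcium response B-score plate-corrected fluorescence ratio at least 3 library SD, with starting fluorescence B-score inside 5 SD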
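System – MrgX1-expressing HEK293 cells · Incubation – cells plated overnight, dye loaded 0.5 h 37 °C, 0.5 h room temperature · Technique – kinetic Fluo-4 NW fluorescence of intracellular calcium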
RGS4 inh – RGS4 inhibitors, primary screen, cell-based, HEK293 M3R inducible RGS4, calcium flux; Fluo-4 calcium flux; stronger effect = higher value; triggered by carbachol at its EC20; B-score at 10 µM; Regulator of G-protein signaling 4 (Homo sapiens), P49798; 0.45% of 310,000 active;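 active = B-score, a plate-corrected calcium signal, over three deviations above library mean, with baseline fluorescence within five deviations of library mean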;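 also: RGS4 expression induced by doxycycline in cells with stable M3 receptor; B-score is computed from the integrated fluorescence ratio over baseline after carbachol; higher B-score means a larger calcium signal and so more RGS4 inhibition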
Target sequence (P49798 whole entry, looked up): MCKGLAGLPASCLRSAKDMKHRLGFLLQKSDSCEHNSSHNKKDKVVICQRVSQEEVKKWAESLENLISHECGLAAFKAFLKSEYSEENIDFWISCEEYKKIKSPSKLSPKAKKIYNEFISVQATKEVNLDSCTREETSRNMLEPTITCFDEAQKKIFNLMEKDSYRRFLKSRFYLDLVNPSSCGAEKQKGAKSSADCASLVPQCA
MrgX1 antag – antagonists of human MrgX1 receptor, primary screen, HEK293 cells, Fluo-4 calcium flux; 1.3% of 310,000 active; B-score at 10 µM; BAM8-22 antagonism; stronger effect = lower value;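 active = calcium-response B-score plate-corrected more than 3 library SD below zero, starting fluorescence within 5 deviations, no agonist response on first addition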;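 also: peak minus trough fluorescence over baseline after final BAM8-22 challenge near maximal dose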
RGS4 pot – RGS4 potentiators or activators, primary screen, cell-based, HEK293 M3R inducible RGS4, calcium flux; B-score at 10 µM; carbachol calcium flux Fluo4; stronger effect = lower value; 0.92% of 310,000 active;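 active = B-score of the integrated calcium signal more than 4 SD below the library mean, with starting fluorescence not abnormally high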;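 also: negative B-score means reduced calcium response which marks RGS4 activation or potentiation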
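Material: Inducible-RGS4 HEK293 cells carrying M3 receptor; also added: carbachol at ECmax as muscarinic agonist stimulus; incubation: compound preincubation 20 min at room temperature before agonist; signal: Fluo4-AM (2 µM) calcium-flux fluorescence, kinetic read; measure: integrated calcium ratio converted to B score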
RGS4 inh valid – enhanced carbachol calcium response, M3R/RGS4 cells, RGS4 inhibitor project, cell-based, validation screen, HEK293 M3R/RGS4, calcium flux | shares compounds with RGS4 inh | carbachol calcium Fluo-4 fluorescence; carbachol added at its EC20; 0 = buffer wells, 100 = carbachol control | calcium response, % at 10 µM | 65% of 1,700 active | AID 492999, 2010;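 active = duplicate-averaged calcium response above the buffer-only control mean plus 5 SD of those controls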;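 also: integrated fluorescence ratio F max minus min over baseline F0; higher response in RGS4-induced cells means RGS4 inhibition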
M3R Ca ctr – carbachol calcium response in non-induced M3R cells, confirmation, counter-screen for RGS4 inhibitor project, cell-based, HEK293 M3R; shares compounds with RGS4 inh; carbachol calcium Fluo-4; submaximal (EC20) carbachol stimulus; buffer wells 0%, carbachol control wells 100%; activity (percent), % at 10 µM; 20% of 1,900 active; call rule not given here;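 also: RGS4 induction absent so cells express M3R without RGS4; higher means more calcium signal and flags a non-specific hit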
M3R basal Ca ctr – signal in non-induced cells without carbachol, RGS4 inhibitor counter-screen; shares compounds with RGS4 inh; HEK293 M3R/RGS4 non-induced, Fluo-4 calcium, no carbachol; normalised: buffer wells 0%, carbachol wells 100%; calcium response (agonist-mode artifact), % at 10 µM; 22% of 1,900 active; AID 493001;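 active = duplicate-averaged calcium rise in uninduced cells above buffer wells' mean plus 5 SD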
Each line names hits and unclear results; the compound was inactive in the other large screens (follow-up assays come after a bar, where shown). Only some compounds are listed: those with a hit (about 3.5% of all), similar ones and a draw of the others.

O=C(c1ccc(COCC(F)(F)F)o1)N1CCCC1	RGS4 inh 5.91 | RGS4 inh valid inactive | M3R Ca ctr inactive | M3R basal Ca ctr inactive
CCOC(=O)C(C)/C(C)=N/NC(N)=S (stereo not drawn)	RGS4 inh 17 | RGS4 inh valid 54% | M3R Ca ctr inactive | M3R basal Ca ctr inactive
C/C(N)=C(/C#N)C(=O)CSc1nc2ccccc2c(=O)n1-c1ccccc1C	none
COc1ccc(S(=O)(=O)NC(CCSC)C(=O)NC2CCCCC2)cc1 (stereo not drawn)	RGS4 inh 5.2 | RGS4 inh valid inactive | M3R Ca ctr inactive | M3R basal Ca ctr inactive
N#C/C(=C/c1ccc(O)cc1)C(=O)NCc1ccc(Cl)cc1	none | RGS4 inh valid inactive | M3R Ca ctr inactive | M3R basal Ca ctr inactive
COc1ccc(CCNC(=O)C(=O)NCCC2CCCCN2S(=O)(=O)c2ccccc2)cc1 (stereo not drawn)	none
COc1cc2c(cc1OC)C(SC)=NC(C)(C)C2	none | M3R Ca ctr 46% | M3R basal Ca ctr inactive
Cc1cc(C(=O)N/N=C/c2ccc(N(C)C)o2)cs1	RGS4 inh 8.7 | RGS4 inh valid inactive | M3R Ca ctr inactive | M3R basal Ca ctr inactive
CCN1C=C(Cc2ccc(F)cc2)C2=C(C1)C(c1ccc(F)cc1)C(C#N)=C(N)O2 (stereo not drawn)	none
O=C(O)COc1ccc(/C=N/n2c(COc3ccccc3)nc3ccccc3c2=O)cc1	none
Cc1cccc(N=N/C(=C\O)C(=O)c2ccc(Br)cc2)c1	RGS4 inh 5.27 | RGS4 inh valid 26.0% | M3R Ca ctr inactive | M3R basal Ca ctr inactive
COc1ccc(-c2c(=O)n(OC)c3ccccc3[n+]2[O-])cc1OC	RGS4 inh 7.2 | RGS4 inh valid inactive | M3R Ca ctr inactive | M3R basal Ca ctr inactive
COc1ccc(N2CCN(C(=O)c3cc(C)on3)CC2)cc1	none
Cc1cc(N)n2ncc(-c3ccc(Cl)cc3)c2n1	RGS4 inh 5.1 | RGS4 inh valid 17% | M3R Ca ctr inactive | M3R basal Ca ctr inactive
O=C(O)c1ccccc1C(=O)Nc1nc(-c2ccc3ccccc3c2)cs1	none
Oc1ccc2ccccc2c1/C=N/Nc1ccccc1	none
CC(=O)Nc1cccc(C(=O)/C=C/c2ccc(C)cc2)c1	none | RGS4 inh valid inactive | M3R Ca ctr inactive | M3R basal Ca ctr inactive
CN(C)CCC(=O)C(Cc1ccccc1)c1ccccc1 (stereo not drawn)	none
COc1ccccc1N(C)S(=O)(=O)c1ccc(C(=O)N2CCCC(C(F)(F)F)C2)cc1 (stereo not drawn)	none
CC(=C/c1ccccc1)/C=N/NC(=O)c1ccc2nc[nH]c2c1	none
Cc1cc(N2CCN(c3ccccc3Cl)CC2)n2cc(-c3ccccc3)nc2n1	RGS4 inh 6 | RGS4 inh valid 28% | M3R Ca ctr inactive | M3R basal Ca ctr inactive
CSc1ccc(S(=O)(=O)Nc2ccc(S(=O)(=O)Nc3ccc(C)cc3)cc2)cc1	RGS4 inh 5 | RGS4 inh valid 28% | M3R Ca ctr inactive | M3R basal Ca ctr inactive
O=C(O)/C=C/C(O)c1ccc(Cl)cc1 (stereo not drawn)	none (no result: RGS4 inh, RGS4 pot)
O=C1C2C(C(=O)N1/N=C/c1cccc([N+](=O)[O-])c1)C1C=CC2C12CC2 (stereo not drawn)	none
CCc1nnc(NS(=O)(=O)c2ccc(N=Cc3c(C)[nH]n(-c4ccc(C)c(C)c4)c3=O)cc2)s1	none | RGS4 inh valid inactive | M3R Ca ctr inactive | M3R basal Ca ctr inactive
Cc1cc2cc(C(c3nnnn3C(C)(C)C)N(Cc3ccco3)CC3CCCO3)c(=O)[nH]c2cc1C (stereo not drawn)	RGS4 inh 5.4 | RGS4 inh valid 18% | M3R Ca ctr inactive | M3R basal Ca ctr inactive
COc1cc2c(cc1[N+](=O)[O-])n(C(C)C)c(=O)n2C(C)C	RGS4 inh 4.8 | RGS4 inh valid inactive | M3R Ca ctr 39% | M3R basal Ca ctr inactive
CCC(=O)Nc1ccc(C=C(C(C)=O)C(C)=O)cc1	RGS4 inh 5 | RGS4 inh valid 56% | M3R Ca ctr 29% | M3R basal Ca ctr 16%
O=C1Nc2ccc(S(=O)(=O)N3CCCC3C(=O)O)c3cccc1c23 (stereo not drawn)	RGS4 inh 5.5 | RGS4 inh valid inactive | M3R Ca ctr inactive | M3R basal Ca ctr inactive
COc1cc(-c2ncc3ccccn23)cc(OC)c1OC	none
CCOc1cccc(-c2c(C(=O)N/N=C/c3sccc3C)nnn2-c2nonc2N)c1	none | M3R Ca ctr inactive | M3R basal Ca ctr inactive
O=C1/C(=C/c2cccs2)SC(=S)N1NS(=O)(=O)c1ccccc1	none
NS(=O)(=O)c1ccc(N/N=C/c2ccncc2)cc1	none
O=C(O)c1ccc(/C=C/C(=O)c2ccc3c(c2)OCCCO3)cc1	RGS4 inh 14 | RGS4 inh valid 47% | M3R Ca ctr inactive | M3R basal Ca ctr inactive
CCOc1ccccc1CNC(=O)C1CCN(C(=O)c2sccc2-n2cccc2)CC1	none
CC(Nc1nc(-c2ccc(Cl)cc2)cs1)c1nc2cc(Cl)c(N3CCCCC3)cc2n1CCOCCO (stereo not drawn)	none | M3R Ca ctr inactive | M3R basal Ca ctr inactive
O=C(Oc1cccc2cccnc12)c1ccc(N2C(=O)C3C4CCC(C4)C3C2=O)cc1 (stereo not drawn)	none | M3R Ca ctr inactive | M3R basal Ca ctr 7.0%
Cc1ccc(-c2ccc(/C=N\NC(=O)c3cc4c(ccc5ccccc54)o3)o2)cc1[N+](=O)[O-]	none
C=CCN=c1scc(-c2ccc(F)cc2)n1/N=C/c1ccccn1	none
Cc1ccc(-c2cc3cccc[n+]3cc2-c2ccc(C)cc2)cc1	none
CC(=O)Nc1ccc(NC(=O)CC2Nc3cccc4cccc(c34)NC2=O)cc1 (stereo not drawn)	none | RGS4 inh valid inactive | M3R Ca ctr inactive | M3R basal Ca ctr inactive
Cn1nc(C(F)(F)F)c(-c2ccc(Br)cc2)c1NC(=O)c1cccnc1	none
COCCN(C(=O)c1snc(C(N)=O)c1N)C(C(=O)NC1CCCCC1)c1ccc(OC)c(OC)c1 (stereo not drawn)	none
O=C1Nc2ccccc2/C1=C/c1ccc([N+](=O)[O-])cc1	RGS4 inh 8.12 | RGS4 inh valid inactive | M3R Ca ctr 30.0% | M3R basal Ca ctr inactive
COc1ccc2oc(C(=O)OCC(=O)N(C)C3CCS(=O)(=O)C3)c(C)c2c1 (stereo not drawn)	none

Bioassay records deposited in PubChem by Johns Hopkins Ion Channel Center.
